This is an account of results in ChEMBL document CHEMBL1782035, “Synthesis and SAR of piperazine amides as novel c-jun N-terminal kinase (JNK) inhibitors” (Bioorg Med Chem Lett, 2009).

Experiment [1] concerns the target Mitogen-activated protein kinase 8 (Homo sapiens, UniProt P45983). As to the kind of experiment: Inhibition of JNK1 using biotinylated ATF2 and ATP substrates by HTRF assay. The gist of the method: (§1)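 HTRF kinase assay with final JNK1 at 0.1 nM or JNK3 at 0.3 nM, biotinylated ATF-2 at 0.4 nM and ATP at 1 μM. Phospho-Thr71-ATF-2 product was detected with a Europium-cryptate anti-phospho-Thr71-ATF-2 antibody and a streptavidin-allophycocyanin-XL acceptor. 10-point dose-response curves were run in duplicate, and IC50 was obtained from a four-parameter logistic fit.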
In general terms: In TR-FRET formats the signal depends on donor and acceptor labels being close together.

Experiment [2] concerns the target Mitogen-activated protein kinase 10 (Homo sapiens, UniProt P53779). Put plainly: Inhibition of JNK3 using biotinylated ATF2 and ATP substrates by HTRF assay. A digest of the protocol:
as §1

Experiment [3] is described as follows: Inhibition of p38.
A short description of experiment [4]: Inhibition of JNK-mediated c-jun phosphorylation in rat INS-1 cells by ELISA incubated for 3 hrs at 37 degC. The format is cell-based. The note with it: INS1, 3 h. The gist of the method:
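INS-1 β-pancreatic cells seeded at 3.5 × 10^4 cells/well in RPMI 1640 with 10% FBS, cultured overnight at 37 °C, 5% CO2. Cells exposed 3 h to 4 mM streptozoicin plus inhibitor (DMSO) in a 10-point dilution spanning four logs, then lysed. Phospho-c-jun captured overnight at 4 °C by sandwich ELISA, TMB read at 450 nm; EC50 from four-parameter logistic.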

The structures appear in SMILES notation. The source made the active and inactive calls. The calls are words filed in the database; no cut-off is given here.

Mitogen-activated protein kinase 8, sequence (P45983 whole entry): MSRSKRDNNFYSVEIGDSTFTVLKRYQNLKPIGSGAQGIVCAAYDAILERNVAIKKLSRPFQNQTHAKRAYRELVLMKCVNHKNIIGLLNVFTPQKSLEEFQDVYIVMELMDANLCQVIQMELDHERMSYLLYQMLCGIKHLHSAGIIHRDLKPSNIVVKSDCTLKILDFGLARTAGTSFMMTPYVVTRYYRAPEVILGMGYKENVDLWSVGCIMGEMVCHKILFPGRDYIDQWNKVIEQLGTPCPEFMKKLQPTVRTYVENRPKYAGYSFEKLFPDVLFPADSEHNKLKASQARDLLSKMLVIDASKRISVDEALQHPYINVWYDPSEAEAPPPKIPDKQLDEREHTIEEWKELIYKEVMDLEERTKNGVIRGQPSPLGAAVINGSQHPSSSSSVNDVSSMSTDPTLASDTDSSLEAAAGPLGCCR
Mitogen-activated protein kinase 10, sequence (P53779 whole entry): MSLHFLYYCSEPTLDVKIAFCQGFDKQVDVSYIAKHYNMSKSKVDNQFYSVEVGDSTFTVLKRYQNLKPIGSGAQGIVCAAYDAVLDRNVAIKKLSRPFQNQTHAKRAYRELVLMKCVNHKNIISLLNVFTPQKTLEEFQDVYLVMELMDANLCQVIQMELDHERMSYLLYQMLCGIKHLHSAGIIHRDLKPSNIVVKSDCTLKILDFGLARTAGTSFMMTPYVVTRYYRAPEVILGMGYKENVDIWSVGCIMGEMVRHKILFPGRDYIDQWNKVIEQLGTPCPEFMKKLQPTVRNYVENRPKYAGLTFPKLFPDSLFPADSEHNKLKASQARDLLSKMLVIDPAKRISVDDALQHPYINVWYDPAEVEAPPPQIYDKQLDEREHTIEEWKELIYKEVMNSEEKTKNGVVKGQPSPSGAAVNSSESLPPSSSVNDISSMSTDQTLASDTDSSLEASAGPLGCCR

For the compound `Cc1cccc(NC(=O)c2ccc(Cl)o2)c1N1CCC2(CC1)OCCO2`, the IC50 (usually the concentration at which inhibition is half-maximal) in experiment [1] stood at 40 nM; in experiment [2], 80 nM.
In the case of `COc1ccc(C(=O)Nc2cccc(C)c2N2CCC3(CC2)OCCO3)o1`, the IC50 in experiment [1] came to 450 nM; in experiment [2] it was 620 nM.
On to `Cc1cccc(NC(=O)c2ccc(C#N)o2)c1N1CCC2(CC1)OCCO2`, for which the IC50 in experiment [1] was 230 nM; in experiment [2], 210 nM.
Consider `O=C(Nc1cccc(Cl)c1N1CCN(c2ccccn2)CC1)c1ccc(Br)o1`, for which the IC50 in experiment [1] was determined as 1200 nM; in experiment [2] it was 1000 nM. For the same compound, in experiment [3], the inhibition entry was “inactive”.
For `C=CCN1CCN(c2c(Cl)cccc2NC(=O)c2ncccn2)CC1`, the half-maximal inhibitory concentration (IC50) in experiment [1] and in experiment [2] was greater than 20000 nM throughout.
Take `C=CCN1CCN(c2c(Cl)cccc2NC(=O)c2ccc[nH]2)CC1`: the figures for the IC50 in experiment [1] and in experiment [2] were 4500 nM and 8900 nM, respectively.
As to `CC(=O)N1CCN(c2c(Cl)cccc2NC(=O)c2ccc(Br)o2)CC1`, the IC50 in experiment [1] turned out to be 600 nM; in experiment [2], 810 nM. The inhibition result in experiment [3] is “inactive”.
With `Cc1cccc(NC(=O)c2ccc(F)o2)c1N1CCC2(CC1)OCCO2`, the IC50 amounted to 210 nM in experiment [1] and 410 nM in experiment [2].
As to `C=CCN1CCN(c2c(Br)cccc2NC(=O)c2ccc(Br)o2)CC1`, the IC50 in experiment [1] and in experiment [2] was greater than 20000 nM in each case. Besides, in experiment [3], the inhibition result is “inactive”.
With `Cc1ccc(C(=O)Nc2cccc(C)c2N2CCC3(CC2)OCCO3)o1`, the values for the IC50 in experiment [1] and in experiment [2] were 330 nM and 530 nM, respectively.
As to `O=C(Nc1cccc(Cl)c1N1CCN(CCc2ccccc2)CC1)c1ccc(Br)o1`, the IC50 in experiment [1] stood at 900 nM; in experiment [2], 1400 nM. In experiment [3], the inhibition result was “inactive”.
As for `C#CCN1CCN(c2c(F)cccc2NC(=O)c2ccc(Br)o2)CC1`, the IC50 came out at 110 nM in experiment [1] and 290 nM in experiment [2]. In experiment [3], the inhibition result was “inactive”.
Regarding `CCc1ccc(C(=O)Nc2cccc(C)c2N2CCC3(CC2)OCCO3)o1`, the half-inhibitory concentration (IC50) was 1400 nM in experiment [1] and 1000 nM in experiment [2].
Take `O=C(Nc1cccc(Cl)c1N1CCN(C2CC2)CC1)c1ccc(Br)o1`: the half-inhibitory concentration (IC50) came out at 180 nM in experiment [1] and 960 nM in experiment [2]. For the same compound, the inhibition result in experiment [3] was “inactive”.
On to `C=CCN1CCN(c2c(Cl)cccc2NC(=O)c2ccno2)CC1`, for which the concentration for half-maximal inhibition (IC50) in experiment [2] was 5000 nM.
With `CC#Cc1ccc(C(=O)Nc2cccc(C)c2N2CCC3(CC2)OCCO3)o1`, the IC50 in experiment [1] and in experiment [2] was 110 nM each time.
For the compound `CC(=O)Nc1ccc(C(=O)Nc2cccc(C)c2N2CCC3(CC2)OCCO3)o1`, the 50% inhibitory concentration (IC50) in experiment [1] is 5800 nM; in experiment [2], 11000 nM.
In the case of `C=CCN1CCN(c2c(Cl)cccc2NC(=O)c2cccc(Br)c2)CC1`, the 50% inhibitory concentration (IC50) was 7100 nM in experiment [1] and 6400 nM in experiment [2].
As for `CC(C)N1CCN(c2c(Cl)cccc2NC(=O)c2ccc(Br)o2)CC1`, the IC50 in experiment [1] is 1500 nM; in experiment [2], 2200 nM. In addition, the inhibition entry in experiment [3] is “inactive”.
Take `CCCN1CCN(c2c(Cl)cccc2NC(=O)c2ccc(Br)o2)CC1`: the IC50 in experiment [1] turned out to be 630 nM; in experiment [2], 900 nM. For the same compound, in experiment [3], the inhibition entry was “inactive”.
`O=C(Nc1cccc(Cl)c1N1CCN(Cc2ccccc2)CC1)c1ccc(Br)o1`: the IC50 in experiment [1] amounted to 880 nM; in experiment [2], 1100 nM. Besides, the inhibition result in experiment [3] is “inactive”.
Turning to `C=CCN1CCN(c2c(NC(=O)c3ccc(Br)o3)cccc2-c2ccccc2)CC1`, the half-maximal inhibitory concentration (IC50) in experiment [1] and in experiment [2] was greater than 20000 nM each time. In experiment [3], the inhibition entry is “inactive”.
As to `C=CCN1CCN(c2c(Cl)cccc2NC(=O)c2cccc(Br)n2)CC1`, in experiment [2], half-maximal inhibition (IC50) required 2000 nM.
For `O=C(Nc1cccc(Cl)c1N1CCN(Cc2ccco2)CC1)c1ccc(Br)o1`, the IC50 was found to be 270 nM in experiment [1] and 250 nM in experiment [2]. For the same compound, the inhibition entry in experiment [3] was “inactive”.
In the same order, the values of `O=C(Nc1cccc(Cl)c1N1CCNCC1)c1ccc(Br)o1` are 4100 nM, 9900 nM and “inactive”.
As to `C=CCN1CCN(c2c(Cl)cccc2NC(=O)c2ccc(Br)o2)CC1`, the concentration for half-maximal inhibition (IC50) in experiment [1] came to 240 nM; in experiment [2] it was 330 nM. Also, the inhibition result in experiment [3] was “inactive”.
In the case of `C=CCN1CCN(c2c(Cl)cccc2NC(=O)c2cccc(C)n2)CC1`, the IC50 in experiment [1] came to 1800 nM; in experiment [2], 2000 nM.
In the case of `CCN1CCN(c2c(Cl)cccc2NC(=O)c2ccc(Br)o2)CC1`, the half-maximal inhibitory concentration (IC50) was 490 nM in experiment [1] and greater than 20000 nM in experiment [3].
Consider `C=CCN1CCN(c2c(NC(=O)c3ccc(Br)o3)cccc2Nc2ccccc2)CC1`, for which the IC50 in experiment [1] and in experiment [2] was greater than 20000 nM in each case. Besides, in experiment [3], the inhibition entry was “inactive”.
On to `CN1CCN(c2c(Cl)cccc2NC(=O)c2ccc(Br)o2)CC1`, for which the IC50 in experiment [1] came to 360 nM; in experiment [2], 1200 nM. Also, the inhibition result in experiment [3] is “inactive”.
In the case of `Cc1cccc(NC(=O)c2ccc(Cc3ccccc3)o2)c1N1CCC2(CC1)OCCO2`, the half-inhibitory concentration (IC50) in experiment [1] worked out at 3200 nM; in experiment [2], 4800 nM.
Turning to `C=C(C)CN1CCN(c2c(Cl)cccc2NC(=O)c2ccc(Br)o2)CC1`, the figures for the half-maximal inhibitory concentration (IC50) in experiment [4], in experiment [1] and in experiment [2] were 3300 nM, 400 nM and 540 nM, respectively. In addition, the inhibition entry in experiment [3] is “inactive”.
For the compound `Cc1cccc(NC(=O)c2ccc(C(F)F)o2)c1N1CCC2(CC1)OCCO2`, the IC50 in experiment [1] stood at 260 nM; in experiment [2] it was 350 nM.
Consider `C=CCN1CCN(c2c(Cl)cccc2NC(=O)c2cnc(Br)s2)CC1`, for which the concentration for half-maximal inhibition (IC50) in experiment [1] stood at 330 nM; in experiment [2] it was 310 nM.
As for `C=CCN1CCN(c2c(Cl)cccc2NC(=O)c2nc(Br)cs2)CC1`, the half-inhibitory concentration (IC50) in experiment [1] and in experiment [2] was 1800 nM each time.
Compound `C=CCN1CCN(c2c(Cl)cccc2NC(=O)c2csc(C)n2)CC1` displayed a 50% inhibitory concentration (IC50) in experiment [2] of 5800 nM.
As for `C=CCN1CCN(c2c(C)cccc2NC(=O)c2ccc(Br)o2)CC1`, the concentration for half-maximal inhibition (IC50) stood at 180 nM in experiment [1] and 200 nM in experiment [2]. The inhibition result in experiment [3] was “inactive”.
For the compound `Cc1cccc(NC(=O)c2ccc(Nc3ccccc3)o2)c1N1CCC2(CC1)OCCO2`, the 50% inhibitory concentration (IC50) in experiment [1] and in experiment [2] was greater than 20000 nM throughout.
Regarding `O=C(Nc1cccc(Cl)c1N1CCN(C(=O)C(F)(F)F)CC1)c1ccc(Br)o1`, the IC50 in experiment [1] and in experiment [2] was greater than 20000 nM throughout. The inhibition entry in experiment [3] was “inactive”.
With `C#CCN1CCN(c2c(Cl)cccc2NC(=O)c2ccc(Br)o2)CC1`, in experiment [1], the IC50 was determined as 140 nM. Also, the inhibition entry in experiment [3] was “inactive”.
With `Cc1cccc(NC(=O)c2ccc(Br)o2)c1N1CCC2(CC1)OCCO2`, the figures for the half-inhibitory concentration (IC50) in experiment [1] and in experiment [2] were 90 nM and 60 nM, respectively.
With `CC(C)(C)OC(=O)N1CCN(c2c(Cl)cccc2NC(=O)c2ccc(Br)o2)CC1`, the concentration for half-maximal inhibition (IC50) is 6300 nM in experiment [1] and greater than 20000 nM in experiment [2]. In addition, in experiment [3], the inhibition entry is “inactive”.
Regarding `C=CCN1CCN(c2c(NC(=O)c3ccc(Br)o3)cccc2C(F)(F)F)CC1`, the half-inhibitory concentration (IC50) in experiment [1] and in experiment [2] was greater than 20000 nM in each case. Further, in experiment [3], the inhibition result is “inactive”.
The compound `C=CCN1CCN(c2c(Cl)cccc2NC(=O)c2cscn2)CC1` displayed an IC50 in experiment [2] of 2300 nM.
On to `C=CCN1CCN(c2c(Cl)cccc2NC(=O)c2ccc(C#N)cn2)CC1`, for which the IC50 in experiment [1] and in experiment [2] was greater than 20000 nM throughout.
